Rows were chosen to be rich in hits. Some 3.3% of all compounds tested hit in one or more screens of this group.
NRP1-CendR mod: NRP-1/CendR interaction modulation; FAM-RPARPAR peptide binding to NRP-1, fluorescence polarization; inhibition, % at 25 µM; 360,000 compounds, 0.85% hits; AID 602438; O14786;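 active = inhibition or corrected inhibition above about 18%, plus a signal ratio from 0.5 to 1.5, limit read from the data, passing the limit was not always enough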
SENP1 inh: inhibitors of human SENP1 SUMO protease catalytic domain. Q9P0U3. recombinant SENP1 catalytic domain, CyPet-SUMO1-YPet FRET cleavage. inhibition, % at 10 µM. 360,000 compounds, 0.21% hits. AID 624204;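 active = inhibition at least 30% at 10 µM, raw YFP signal under a set limit, fluorescence ratio 0.5 to 1.5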
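Compound: 10 µM single point, 0.5% DMSO; Test system: hSENP1 catalytic domain, recombinant; Timing: 50 min reaction at room temperature; Technique: FRET, CFP and YFP emission; Control set: no-enzyme wells low, DMSO-plus-enzyme wells high control.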
SENP7 inh: SENP7 protease inhibition; Q9BQF6; recombinant SENP7, Z-RLRGG-aminoluciferin luminescence, 40 min; inhibition, % at 5 µM; 330,000 compounds, 1.5% hits;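 active = inhibition above about 50% at the single test dose, limit read from the data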
SENP8 block-1: blocks human SENP8 cleavage of Nedd8 substrate | 360,000 compounds, 0.64% hits | Q96LD8 | recombinant SENP8, Nedd8 substrate fluorescence | AID 602440 | inhibition, % at 20 µM; in the data active = inhibition mostly above about 40%, no sharp cut-off; inactive = mostly below about 27%
SENP6 block: inhibitors of human SENP6 protease; Q9GZR1; Recombinant SENP6 catalytic domain, aminoluciferin luminescence; inhibition, % at 10 µM; 330,000 compounds, 1.8% hits; AID 2599;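 active = inhibition above about 50% at the single tested dose, limit read from the data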
Target sequence (Q9GZR1 628-1112 limits assumed): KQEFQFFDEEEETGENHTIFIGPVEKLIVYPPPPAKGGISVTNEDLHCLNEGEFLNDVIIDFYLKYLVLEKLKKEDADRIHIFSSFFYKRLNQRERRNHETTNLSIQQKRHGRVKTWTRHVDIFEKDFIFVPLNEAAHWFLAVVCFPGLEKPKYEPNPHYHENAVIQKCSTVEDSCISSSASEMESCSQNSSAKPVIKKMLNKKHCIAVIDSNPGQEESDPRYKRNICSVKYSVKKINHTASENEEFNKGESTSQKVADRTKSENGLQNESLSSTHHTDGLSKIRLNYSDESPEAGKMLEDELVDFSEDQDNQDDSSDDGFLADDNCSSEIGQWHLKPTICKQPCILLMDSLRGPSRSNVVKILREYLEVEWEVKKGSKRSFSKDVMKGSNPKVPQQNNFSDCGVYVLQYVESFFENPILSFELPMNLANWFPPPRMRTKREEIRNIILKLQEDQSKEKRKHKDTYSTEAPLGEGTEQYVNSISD
SENP8 block-2: inhibitors of human SENP8 protease. Q96LD8. purified SENP8, Z-RLRGG-aminoluciferin cleavage, luminescence. inhibition, % at 10 µM. 330,000 compounds, 1.2% hits. AID 2540; in the data active = inhibition above about 50%
SENP8 conf: human SENP8 inhibition, confirmed; 6,200 compounds, 40% hits; shares compounds with SENP7 inh; inhibition, % at 12.5 µM; Recombinant SENP8, Z-RLRGG-aminoluciferin luminescence, 60 min; AID 488912;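 active = mean inhibition across replicates above about 50%, limit read from the data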
SENP6 conf: human SENP6 inhibition, confirmed | shares compounds with SENP7 inh | recombinant SENP6, Z-RLRGG-aminoluciferin luminescence | inhibition, % at 12.5 µM | 6,200 compounds, 58% hits | AID 488915
SENP7 conf: human SENP7 inhibition, confirmed. shares compounds with SENP7 inh. recombinant SENP7, Z-RLRGG-aminoluciferin luminescence, 40 min. inhibition, % at 12.5 µM. 6,200 compounds, 69% hits
Casp3 select: caspase-3 inhibition (SENP selectivity assay). shares compounds with SENP7 inh. purified caspase-3, Z-DEVD-aminoluciferin luminescence, 60 min. inhibition, % at 12.5 µM. 6,200 compounds, 60% hits;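 active = mean inhibition above about 50%, limit read from the data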
Luc interf: counter-screen for SENP inhibitors: luminescence interference | 6,200 compounds, 39% hits | AID 488919 | inhibition, % at 12.5 µM | shares compounds with SENP7 inh | Pre-incubated SENP8/Z-RLRGG-aminoluciferin, luciferase luminescence interference;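 active = mean inhibition above about 50% when retested at one dose, limit read from the data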
Numbers stand for hits; . = inactive; / = not tested or not shown.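 The calls were made as follows, unless noted: active = mean inhibition above about 50% in the one-dose retest (limit read from the data); inactive = the rest.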

SMILES	NRP1-CendR mod	SENP1 inh	SENP7 inh	SENP8 block-1	SENP6 block	SENP8 block-2	SENP8 conf	SENP6 conf	SENP7 conf	Casp3 select	Luc interf
Cc1csc(NC(=O)c2ccc(N3CCCC3=O)cc2)n1	.	.	79	.	77	63	.	.	63	85	.
Cc1ccc(-n2c(C)cc(C(=O)COC(=O)c3c(C)noc3C)c2C)cc1	.	.	52.4	.	68.4	.	52.0	58.2	81.7	58.9	.
COc1cc(C(=O)Nc2cc(C)ccn2)cc(OC)c1OC	.	.	.	.	.	.	/	/	/	/	/
CN(C)c1ccc(N=Nc2ccc(C(=O)O)cc2)cc1	.	.	87	.	93	86	89	91	101	73	58
OCc1cccc(-c2csc(C(O)(c3ccccc3)C(F)(F)F)n2)c1 (configuration not stated)	.	.	/	.	/	/	/	/	/	/	/
O=C(O)CCC(=O)Nc1cccc(C(=O)c2ccccc2)c1	.	.	.	.	.	.	/	/	/	/	/
Nc1ccn(C(C=O)CC(C=O)CO)c(=O)n1 (configuration not stated)	.	.	/	.	/	/	/	/	/	/	/
COC(=O)c1ccc(-c2ccc(Cl)cc2)nc1C	.	.	76	.	76	58	.	64	90	52	.
Cc1cc(C)c2sc(NC(=O)C3=COCCO3)nc2c1	.	.	62	.	67	.	.	65	89	56	.
CC(C)c1ccc(-n2nc3ccc(N)cc3n2)cc1	.	.	.	.	88	73	.	88	98	56	.
COc1ccc(CNC(=O)COc2cc3c(c4oc(=O)cc(C)c24)CCC(C)(C)O3)c(OC)c1	.	.	/	.	/	/	/	/	/	/	/
O=C(O)c1ccccc1CSc1nc2ccccc2[nH]1	.	.	.	.	70	.	72	70	87	88	76
Cc1ccc(NC(=O)CN(C)C(=O)COc2ccccc2-c2ccccc2)cc1	.	.	.	.	.	.	/	/	/	/	/
Cc1cc2nc(-c3ccc(Cl)cc3)c(CC3CCCCC3)n2c(C)c1Br	.	.	/	.	/	/	/	/	/	/	/
Fc1cccc(F)c1CSc1nc2ccccc2[nH]1	.	.	74	.	77	52	62	62	89	71	74
C[C@@H]1CN([C@H](C)CO)C(=O)CCCn2nncc2CO[C@H]1CN(C)C(=O)Cc1ccccc1	.	.	/	.	/	/	/	/	/	/	/
CC(=O)OCCNc1cc(SC(C)C)c2nonc2c1[N+](=O)[O-]	.	.	.	.	56	.	.	.	.	.	.
CC(=O)/C=C(\C)Nc1ccc(-c2cnc(-c3ccccc3)o2)cc1	.	.	72.0	.	76.3	78.2	.	.	.	.	.
Cc1nc(N)nc(Nc2ccc(Cl)cc2)c1Br	.	.	.	.	.	.	/	/	/	/	/
CCOc1ccccc1-c1cncc(NC)n1	.	.	/	.	/	/	/	/	/	/	/
O=C(Nc1nc(-c2ccccc2)cs1)NC1CCCCC1	.	.	.	.	.	.	/	/	/	/	/
CC(NNC(=S)N1CCCCCC1)c1ccc2ccccc2n1 (configuration not stated)	.	.	/	.	/	/	/	/	/	/	/
COc1ccc(NC(=O)Nc2cc(C)ccc2F)cc1	.	.	.	.	92	88	.	92	101	91	59
Cc1cc(C(=O)N/N=C/c2ccc3c(c2)OCO3)c(C)o1	.	.	77	.	74	70	86	84	97	93	58
CCNc1nc(NCC)nc(N/N=C/c2ccc(N(C)C)cc2)n1	.	.	.	.	.	.	/	/	/	/	/
SMILES	NRP1-CendR mod	SENP1 inh	SENP7 inh	SENP8 block-1	SENP6 block	SENP8 block-2	SENP8 conf	SENP6 conf	SENP7 conf	Casp3 select	Luc interf
Cc1ccccc1C=O	.	.	.	.	.	.	/	/	/	/	/
O=C(NCC[C@H]1CC[C@@H](NC(=O)C2CCC2)[C@@H](CO)O1)c1cc(Cl)cc(Cl)c1	.	.	/	.	/	/	/	/	/	/	/
C#CCOCCOCCOCCNc1nc(N2CCN(C(=O)Cn3cc(CCO)nn3)CC2)nc(N2CCN(C(=O)[C@H]([C@@H](C)CC)n3cc(CCCN=C(N)N)nn3)CC2)n1	.	.	/	.	/	/	/	/	/	/	/
COc1cccc(C(c2c(C)[nH]n(-c3ccccc3)c2=O)c2c(C)[nH]n(-c3ccccc3)c2=O)c1O	.	.	56	54	57	.	.	.	.	.	.
O=C(Nc1nnc(CCc2ccccc2)s1)c1ccccc1F	.	.	.	.	51	.	.	.	58	.	.
COc1ccc(S(=O)(=O)N(C)[C@H]2C[C@H]3c4cc(Oc5ccccc5C)ccc4CCN3C(=O)[C@H]2[C@H](C)O)cc1	.	.	/	.	/	/	/	/	/	/	/
CC(c1nc2ccccc2c(=O)[nH]1)N1CCN(S(=O)(=O)c2ccc(F)c(Cl)c2)CC1 (configuration not stated)	.	.	/	.	/	/	/	/	/	/	/
O=C(Nc1ccc(N2CCOCC2)cc1)C1CC(=O)N(c2ccc(Cl)cc2)C1 (configuration not stated)	.	.	.	.	.	.	/	/	/	/	/
O=C(NNC(=O)c1ccccc1[N+](=O)[O-])c1cnccn1	.	.	82	.	.	.	.	.	.	.	.
CSc1ccc(N=Nc2c(C)[nH]n(C)c2=O)cc1	.	.	53	.	.	.	.	.	.	.	.
COc1ccc(CCC(=O)Nc2ccc(N3CCOCC3)c(S(=O)(=O)Nc3ccc(OC)cc3)c2)cc1	.	.	/	.	/	/	/	/	/	/	/
CC(=O)c1sc(N/N=C\c2ccccc2O)nc1C	.	.	.	.	68	56	.	.	82	.	.
c1ccc(-c2noc(-c3ccc4ccccc4c3)n2)cc1	.	.	98	.	92	90	.	.	.	.	.
C#CCn1cnc2c(cnn2-c2ccc(C)c(C)c2)c1=O	.	.	.	.	.	.	/	/	/	/	/

Compound activity: PubChem, Sanford-Burnham Center for Chemical Genomics
